Measurements gathered from unrelated publications.
Protocols differ between the studies behind these lines.
HTR2C: 5-hydroxytryptamine receptor 2C (HTR2C, Homo sapiens, UniProt P28335)
HTR2B: 5-hydroxytryptamine receptor 2B (HTR2B, Homo sapiens, UniProt P41595)

SMILES	target	test	conditions	measurement	result
COc1cc2c3c(c1OC)-c1c(cccc1OC)CC3N(C)CC2 (racemic)	HTR2C	ligand displacement, radioligand	10 µM	inhibition	51%
c1cncc([C@@H]2CCCN2)c1	Neuronal acetylcholine receptor; alpha3/beta4 (Rattus norvegicus, UniProt P04757+P12392)	ligand displacement, radioligand	50 µM	inhibition	69.1%
COc1cc(C(F)(F)F)c(OC)cc1C1CCCNC1 (stereo not drawn)	HTR2C	calcium signal, agonist		Emax	31%
CC(C)CC(=O)OC[C@H]1O[C@@](C#N)(c2ccc3c(N)ncnn23)[C@H](O)[C@@H]1O	HTR2B	cell-free assay	20 µM	inhibition	10%
CCOC(=O)Cc1c2c3c(cc(OC)c(OC)c3c3cc(OC)c(OC)cc13)CCN2C	HTR2C	ligand displacement, radioligand	10 µM	inhibition	6%
[2H]c1c([2H])c([C@]2([2H])CCCN2C(=O)C(C)(C)Oc2ccc3cn[nH]c3c2)c([2H])c([2H])c1C([2H])([2H])[2H]	Serine/threonine-protein kinase DCLK3 (DCLK3, Homo sapiens, UniProt Q9C098)	binding, competition with immobilised ligand	1 µM	remaining binding	86%
CC[C@H](C)[C@H](NC(=O)[C@H](CO)NC(=O)[C@H](Cc1ccc(O)cc1)NC(=O)[C@H](CC(=O)O)NC(=O)[C@H](CO)NC(=O)[C@@H](NC(=O)[C@H](Cc1ccccc1)NC(=O)[C@@H](NC(=O)CNC(=O)[C@H](CCC(=O)O)NC(=O)CCNC(=O)C1(c2ccc(Cl)cc2)CCOCC1)[C@@H](C)O)[C@@H](C)CC)C(=O)N[C@@H](C)C(=O)N[C@@H](CCSC)C(=O)N[C@@H](CC(=O)O)C(=O)N[C@@H](CCCCN)C(=O)N[C@H](C(=O)N[C@@H](Cc1c[nH]cn1)C(=O)N[C@@H](CCC(N)=O)C(=O)N[C@@H](CCC(N)=O)C(=O)N[C@@H](CC(=O)O)C(=O)N[C@@H](Cc1ccccc1)C(=O)N[C@H](C(=O)N[C@@H](CC(N)=O)C(=O)N[C@@H](Cc1c[nH]c2ccccc12)C(=O)N[C@@H](CC(C)C)C(=O)N[C@@H](CC(C)C)C(=O)N[C@@H](C)C(=O)N[C@@H](CCC(N)=O)C(=O)NCC(=O)N1CCC[C@H]1C(=O)N[C@@H](CO)C(=O)N[C@@H](CO)C(=O)NCC(=O)N[C@@H](C)C(=O)N1CCC[C@H]1C(=O)N1CCC[C@H]1C(=O)N1CCC[C@H]1C(=O)N[C@@H](CO)C(=O)N[C@@H](CCCCN)C(N)=O)C(C)C)[C@@H](C)CC	Glucagon receptor (Mus musculus, UniProt Q61606)	cAMP, agonist		Emax	< 20%
COc1cc2c3c(c1OC)-c1c(OC)ccc(O)c1CC3N(C)CC2 (stereo not drawn)	HTR2B	ligand displacement, radioligand	10 µM	inhibition	86%
CCCC(NCCc1cc(OC)c(C#N)cc1OC)c1ccccc1O (stereo not drawn)	HTR2C	calcium signal, agonist		Emax	56%
Nc1ncnc2c1ncn2[C@@H]1O[C@H](C[C@@H](N)CC[C@H](N)C(=O)O)[C@@H](O)[C@H]1O	mRNA cap guanine-N(7) methyltransferase (RNMT, Homo sapiens, UniProt O43148)	enzyme activity, inhibitor	12.21 nM	inhibition	13.7%
CN1CCC[C@H]1c1cccnc1	HTR2B	ligand displacement	50 µM	inhibition	-8.78%
COc1cc2cc3c4c(cc(OC)c(OC)c4c2cc1OC)CCN3C	HTR2C	ligand displacement, radioligand	10 µM	inhibition	-1%
